Data set [1] deals with J774.A1. Kind of data set: Drug uptake in mouse J774A.1 cells assessed as dimer to monomer peptide ratio at 100 uM after 24 hrs at 4 degC by HPLC analysis. Conditions: J774A.1, 24 h.
The nature of data set [2]: Cytotoxicity against mouse peritoneal macrophages assessed as live cells at 50 uM by calcein AM assay. In kind it is cell-based, Peritoneal macrophage cell. Conditions: read-out: Activity. Put shortly: (§1)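 Cells seeded at 300,000/well and allowed to adhere, then given fresh DMEM with or without peptide for 24 h. Cells trypsinized, stained with a mammalian Live/Dead viability/cytotoxicity kit and analyzed by flow cytometry. Wilcoxon exact test.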

Data set [3] deals with J774.A1. Kind of data set: Drug uptake in mouse J774A1 cells assessed as total peptide concentration at 150 uM after 5 hrs at 37 degC by HPLC analysis. In kind it is ADME, cell-based. Conditions: j774.a1, 5 h. Put shortly:
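J774A.1 cells were seeded at 300,000 per well and allowed to adhere for 24 h at 37°C in 5% CO2. Medium was replaced with DMEM containing unlabeled peptide, and cells were held at 37°C or 4°C. After three washes in ice-cold PBS, cells were lysed in NP-40 buffer and debris spun out. Reverse-phase HPLC was read at 280 nm. Peaks at 17.5 and 17.75 min were integrated against a standard curve. Intracellular mM was calculated from 300,000 cells at 1 pl each, using monomer mass.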

The subject of data set [4] is Salmonella typhimurium. Kind of data set: Antibacterial activity against 1 MOI Salmonella enterica subsp. enterica serovar Typhimurium infected in mouse J774A1 cells assessed as fold reduction in bacterial growth at 100 uM after 24 hrs. In kind it is functional, J774.A1. Put shortly:
(§2)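 J774A.1 cells or thioglycolate-elicited BALB/c peritoneal macrophages seeded at 200,000/well, overnight 37°C 5% CO2; infected with GFP strain SDT1416, 1 h invasion, washed, 1 h in DMEM with 15 μg/ml gentamicin. Then fresh DMEM plus 15 μg/ml gentamicin with or without peptide (DMSO vehicle) for 24 h at 37°C; macrophages lysed with 1% Triton X-100, plated on LB agar for CFU.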

For data set [5], the system named is J774.A1. Kind of data set: Drug uptake in mouse J774A.1 cells assessed as dimer to monomer peptide ratio at 150 uM after 24 hrs at 4 degC by HPLC analysis. Conditions: J774A.1, 24 h.
A short description of data set [6]: Cytotoxicity against mouse J774A1 cells assessed as live cells at 100 uM by calcein AM assay. The conditions noted are these: read-out: Activity. In kind it is cell-based, J774.A1. Put shortly: as §1
Data set [7] can be described thus: Drug uptake in mouse peritoneal macrophages assessed as dimer to monomer peptide ratio at 150 uM after 24 hrs at 37 degC by HPLC analysis. The conditions noted are these: peritoneal macrophage cell. In kind it is ADME, cell-based. The method in brief: (§3)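 Macrophages were elicited in 8–12-week-old female BALB/c mice with 4% thioglycolate i.p. and harvested by lavage 4 days later. Cells were seeded at 300,000 per well for 24 h, then given unlabeled peptide in DMEM for 24 h at 37°C. Lysates were run on reverse-phase HPLC at A280. Monomer (17.5 min) and dimer (17.75 min) peak areas were compared with a standard curve. Concentration assumed 1 pl per cell; values are means of three determinations.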

Data set [8] in a line: Drug uptake in mouse peritoneal macrophages assessed as total peptide concentration at 100 uM after 24 hrs at 37 degC by HPLC analysis. In kind it is ADME, cell-based. Conditions: peritoneal macrophage cell. Put shortly:
as §3

The nature of data set [9]: Cytotoxicity against mouse peritoneal macrophages assessed as metabolic activity upto 100 uM after 24 hrs by MTT assay. In kind it is ADME, cell-based. The conditions noted are these: peritoneal macrophage cell. Put shortly: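 Cells seeded at 40,000/well in 96-well plates, overnight 37°C 5% CO2, then treated 24 h in fresh DMEM. MTT (4 mg/ml stock in PBS) added for up to 3 h. Formazan solubilized overnight at 37°C in SDS/dimethylformamide/acid lysis buffer, OD read at 575 nm. Paired t tests.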
A general note: Tetrazolium assays rely on reduction of a dye to a coloured formazan, in cell work by metabolically active cells.

The test system of data set [10] is Salmonella typhimurium. Briefly: Antibacterial activity against 1 MOI Salmonella enterica subsp. enterica serovar Typhimurium infected in mouse peritoneal macrophages assessed as reduction in bacterial growth at 150 uM after 24 hrs relative to DMEM control. Details: scale not given: the % may be the effect or the level left. In kind it is functional. Put shortly: as §2

Data set [11] relates to J774.A1. Briefly: Drug uptake in mouse J774A.1 cells assessed as total peptide concentration at 100 uM after 24 hrs at 4 degC by HPLC analysis. The conditions noted are these: J774A.1, 24 h.
Data set [12] relates to Salmonella typhimurium. Kind of data set: Antibacterial activity against 10 MOI Salmonella enterica subsp. enterica serovar Typhimurium G785 transfected with SOS-inducible beta-galactosidase reporter infected in mouse J774A1 cells assessed as bacterial number at 150 uM after 4 hrs postinfection. In kind it is functional, J774.A1. The method in brief: (§4)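 J774A.1 cells infected at MOI 10 with sulA promoter-lacZ reporter strain G785 using the gentamicin-protection protocol, treated with peptide (DMSO vehicle controls) plus 15 μg/ml gentamicin for 4 or 24 h. Released bacteria were plated for colony counts in parallel, and were incubated with 33 μM C12FDG (with 0.2 mM EDTA) in LB for 2 h at 37°C. Flow cytometry gave % fluorescein-positive among LPS-antibody-positive particles; Wilcoxon exact test.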

For data set [13], the system named is J774.A1. Briefly: Drug uptake in mouse J774A1 cells assessed as dimer to monomer peptide ratio at 100 uM after 5 hrs at 37 degC by HPLC analysis. The conditions noted are these: j774.a1, 5 h. In kind it is ADME, cell-based. Put shortly: (§5)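 J774A.1 cells were incubated with unlabeled peptide for 5 or 24 h at 37°C or 4°C, washed in ice-cold PBS and lysed with NP-40 buffer. Lysates were run on reverse-phase HPLC with an acetonitrile/0.1% TFA gradient and A280 fractions. Monomer (~17.5 min) and dimer (~17.75 min) peak areas were compared against a standard curve. Intracellular mM was calculated using 300,000 cells and 1 pl/cell, with concentration expressed as monomer mass.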

Data set [14] deals with Salmonella typhimurium. Kind of data set: Antibacterial activity against 1 MOI Salmonella enterica subsp. enterica serovar Typhimurium infected in mouse J774A1 cells assessed as reduction in bacterial growth at 100 uM after 24 hrs. In kind it is functional, J774.A1. Details: scale not given: the % may be the effect or the level left. Put shortly:
as §2

Data set [15] deals with J774.A1. Briefly: Drug uptake in mouse J774A1 cells assessed as total peptide concentration at 150 uM after 24 hrs at 37 degC by HPLC analysis. In kind it is ADME, cell-based. The conditions noted are these: j774.a1, 24 h. Put shortly: as §5
Data set [16] has as its system J774.A1. Briefly: Drug uptake in mouse J774A1 cells assessed as dimer to monomer peptide ratio at 50 uM after 5 hrs at 37 degC by HPLC analysis. In kind it is ADME, cell-based. Conditions: j774.a1, 5 h. Put shortly: as §5
In data set [17] the test system is J774.A1. Kind of data set: Drug uptake in mouse J774A1 cells assessed as dimer to monomer peptide ratio at 150 uM after 24 hrs at 37 degC by HPLC analysis. In kind it is ADME, cell-based. Conditions: j774.a1, 24 h. Put shortly:
as §5

The test system of data set [18] is J774.A1. Kind of data set: Drug uptake in mouse J774A1 cells assessed as total peptide concentration at 100 uM after 5 hrs at 37 degC by HPLC analysis. In kind it is ADME, cell-based. The conditions noted are these: j774.a1, 5 h. The method in brief: as §5
Data set [19] in a line: Cytotoxicity against mouse peritoneal macrophages assessed as dead cells at 50 uM by propidium iodide assay. In kind it is cell-based. Conditions: peritoneal macrophage cell. Put shortly:
as §1

Data set [20] concerns Salmonella typhimurium. Briefly: Antibacterial activity against 1 MOI Salmonella enterica subsp. enterica serovar Typhimurium infected in mouse J774A1 cells assessed as reduction in bacterial growth at 2.5 times MIC. In kind it is functional, organism-based. The conditions noted are these: J774.A1. Put shortly: as §2
Data set [21] deals with J774.A1. Briefly: Drug uptake in mouse J774A1 cells assessed as dimer to monomer peptide ratio at 150 uM after 5 hrs at 37 degC by HPLC analysis. In kind it is ADME, cell-based. Conditions: j774.a1, 5 h. Put shortly: as §5
For data set [22], the system named is J774.A1. Briefly: Drug uptake in mouse J774A1 cells assessed as dimer to monomer peptide ratio at 150 uM after 5 hrs at 4 degC by HPLC analysis. The conditions noted are these: j774.a1, 5 h. In kind it is ADME, cell-based. The method in brief:
as §5

In data set [23] the test system is Salmonella typhimurium. Briefly: Antibacterial activity against 10 MOI Salmonella enterica subsp. enterica serovar Typhimurium G785 transfected with SOS-inducible beta-galactosidase reporter infected in mouse J774A1 cells assessed as bacterial number at 100 uM after 24 hrs postinfection. In kind it is functional, J774.A1. Put shortly: as §4

The source made the active and inactive calls. The calls are words filed in the database; no cut-off is given here.

For `N=C(N)NCCC[C@@H](NC(=O)[C@@H](CS)NC(=O)[C@@H](Cc1ccc(O)cc1)NC(=O)[C@@H](Cc1c[nH]c2ccccc12)NC(=O)[C@@H](CCCNC(=N)N)NC(=O)[C@H](N)Cc1c[nH]c2ccccc12)C(=O)O`, the Ratio is reported as 11.5 in data set [1]; 15.5 in data set [5]; 11.4 in data set [7]; 2.6 in data set [13]; 2.1 in [16]; 12.5 in data set [17]. Further, the figures for the Ratio in data set [21] and in [22] were 11 and 8.8, respectively. In addition, in [2], the viability at 50 µM was 94.2%. Moreover, the Drug uptake came out at 28.9 mM in [3]; 7.4 mM in data set [8]; 32.9 mM in data set [11]; 30.1 mM in data set [15]; 8 mM in data set [18]. Further, the fold change (FC) in data set [4] was over 100. Also, the viability at 100 µM in [6] was 58.9%. Moreover, the Activity result in [9] is “Non-toxic”; in data set [10], 72.3%; in data set [12], 3%; in data set [14], 85.1%; in data set [19], 3.2%; in data set [23] it was 2.8%. The result in data set [20] was Active.

Source of the values: ChEMBL document CHEMBL1255440, “An antimicrobial peptide that targets DNA repair intermediates in vitro inhibits Salmonella growth within murine macrophages” (Antimicrob Agents Chemother, 2010).
